Data published in ChEMBL document CHEMBL3414564, “3'-functionalized adamantyl cannabinoid receptor probes” (J Med Chem, 2015).
The source made the active and inactive calls. No cut-off for these calls is given here.

Columns and labels:
Cannabinoid receptor 1 [1] = target: T1, Cannabinoid receptor 1 (Rattus norvegicus, UniProt P20272); assay: Agonist activity at rat CB1 receptor expressed in HEK293 cells assessed as inhibition of forskolin-induced cAMP accumulation incubated for 60 mins
Cannabinoid receptor 1 [2] = target: T1, Cannabinoid receptor 1; assay: Displacement of [3H]CP-55,940 from CB1 receptor in rat brain membranes; format: cell membranes, Membrane
Summary of the method: (§1)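 Competition binding against [3H]CP-55,940 on rat brain membranes (CB1) or on membranes of HEK293 cells expressing mouse or human CB2. IC50 by nonlinear regression, converted to Ki. For isothiocyanates the value is an apparent Ki (Ki*), which depends on pretreatment time. Triplicate points; mean of three independent experiments.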

[3] = target: Cannabinoid receptor 1 (Rattus norvegicus) (UniProt P20272); assay: Agonist activity at rat CB1 receptor expressed in HEK293 cells assessed as inhibition of forskolin-induced cAMP accumulation incubated for 60 mins relative to 500 nM CP-55,940; format: functional, cell-based
Cannabinoid receptor 2 [4] = target: T2, Cannabinoid receptor 2 (Homo sapiens, UniProt P34972); assay: Displacement of [3H]CP-55,940 from human CB2 receptor expressed in HEK293 cell membranes; summary of the method: as §1
Cannabinoid receptor 2 [5] = target: T2, Cannabinoid receptor 2; assay: Inverse agonist activity at human CB2 receptor expressed in HEK293 cells assessed as inhibition of forskolin-induced cAMP accumulation incubated for 60 mins; format: functional, cell-based
Summary of the method: (§2)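 Forskolin-stimulated cAMP in HEK293 cells stably expressing rCB1 or hCB2, detached non-enzymatically and washed in HBSS, 1000–1500 cells/well. Compound series given in stimulation buffer with 2 μM forskolin (final), 30 min at room temperature. Eu-cAMP tracer and anti-cAMP TR-FRET detection reagents were then added for 60 min at room temperature. EC50 by nonlinear regression; two independent experiments in triplicate.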

Cannabinoid receptor 2 [6] = target: Cannabinoid receptor 2 (Mus musculus, UniProt P47936); assay: Displacement of [3H]CP-55,940 from mouse CB2 receptor expressed in HEK293 cell membranes; summary of the method: as §1
Cannabinoid receptor 2 [7] = target: T2, Cannabinoid receptor 2; assay: Inverse agonist activity at human CB2 receptor expressed in HEK293 cells assessed as inhibition of forskolin-induced cAMP accumulation incubated for 60 mins relative to 500 nM CP-55,940; format: functional, cell-based
Cannabinoid receptor 2 [8] = target: T2, Cannabinoid receptor 2; assay: Activity at human CB2 receptor expressed in HEK293 cells assessed as inhibition of forskolin-induced cAMP accumulation up to 3 uM incubated for 60 mins; format: functional, cell-based; summary of the method: as §2
[9] = target: Cannabinoid receptor 1 (Rattus norvegicus) (UniProt P20272); assay: Covalent binding affinity to CB1 receptor in rat brain membranes assessed as covalent labeling at 10 times Ki level incubated for 30 mins at 37 degC followed by UV irradiation by [3H]CP-55,940 radioligand binding assay; format: cell membranes; conditions: Membrane
Summary of the method: (§3)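 Membranes were incubated with azido ligand at 10× its Ki for 30 min at 37 °C with gentle agitation, then given UV at 254 nm for 1 min. They were washed twice with 1% BSA in TME and once with TME, and pelleted. A blank membrane sample was run in parallel. Bmax came from [3H]CP-55,940 saturation binding at 0.5–23.8 nM with 25 μg protein, 1 h at 30 °C. Nonspecific binding was taken with 4 μM unlabeled CP-55,940. Labeling % = (Bmax control − Bmax ligand)/Bmax control × 100.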

Cannabinoid receptor 2 [10] = target: T2, Cannabinoid receptor 2; assay: Covalent binding affinity to human CB2 receptor expressed in HEK293 cell membranes assessed as covalent labeling at 10 times Ki level incubated for 30 mins at 37 degC followed by UV irradiation by [3H]CP-55,940 radioligand binding assay; summary of the method: as §3
Cannabinoid receptor 1 [11] = target: T1, Cannabinoid receptor 1; assay: Displacement of [3H]CP-55,940 from CB1 receptor in rat brain membranes incubated for 90 mins; format: cell membranes, Membrane
Summary of the method: (§4)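 Competition binding on rat brain membranes (CB1) against [3H]CP-55,940. Membranes were pretreated with the covalently reacting isothiocyanate ligand for the stated time (15, 30, 60 or 90 min) before the binding step. IC50 came from nonlinear regression and was converted to Ki. Values are reported as a time-dependent apparent Ki (Ki*).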

Cannabinoid receptor 1 [12] = target: T1, Cannabinoid receptor 1; assay: Displacement of [3H]CP-55,940 from CB1 receptor in rat brain membranes incubated for 60 mins; format: cell membranes, Membrane; summary of the method: as §4
[13] = target: Cannabinoid receptor 1 (Rattus norvegicus) (UniProt P20272); assay: Binding affinity to CB1 receptor in rat brain membranes assessed as receptor occupancy at 10 times Ki level incubated for 60 mins by [3H]CP-55,940 radioligand binding assay; format: cell membranes; conditions: Membrane
Summary of the method: (§5)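 Rat brain CB1 membranes were pretreated with isothiocyanate ligand at 10× its Ki at 37 °C for 15, 30 or 60 min. The control was 60 min without ligand. Unbound ligand was removed by BSA/TME washes and centrifugation. Bmax came from [3H]CP-55,940 saturation binding at 0.5–23.8 nM, 25 μg protein, 1 h at 30 °C, with 4 μM unlabeled CP-55,940 for nonspecific binding. Irreversible occupancy = percent Bmax reduction.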

[14] = target: Cannabinoid receptor 1 (Rattus norvegicus) (UniProt P20272); assay: Irreversible binding affinity to CB1 receptor in rat brain membranes assessed as receptor occupancy at 10 times Ki level incubated for 30 mins by [3H]CP-55,940 radioligand binding assay; format: cell membranes; conditions: Membrane; summary of the method: as §5
[15] = target: Cannabinoid receptor 1 (Rattus norvegicus) (UniProt P20272); assay: Irreversible binding affinity to CB1 receptor in rat brain membranes assessed as receptor occupancy at 10 times Ki level incubated for 15 mins by [3H]CP-55,940 radioligand binding assay; format: cell membranes; conditions: Membrane; summary of the method: as §5
Cannabinoid receptor 1 [16] = target: T1, Cannabinoid receptor 1; assay: Displacement of [3H]CP-55,940 from CB1 receptor in rat brain membranes incubated for 15 mins; format: cell membranes, Membrane; summary of the method: as §4
Cannabinoid receptor 1 [17] = target: T1, Cannabinoid receptor 1; assay: Displacement of [3H]CP-55,940 from CB1 receptor in rat brain membranes incubated for 30 mins; format: cell membranes, Membrane; summary of the method: as §4

Cannabinoid receptor 1 (Rattus norvegicus), sequence (P20272 whole entry): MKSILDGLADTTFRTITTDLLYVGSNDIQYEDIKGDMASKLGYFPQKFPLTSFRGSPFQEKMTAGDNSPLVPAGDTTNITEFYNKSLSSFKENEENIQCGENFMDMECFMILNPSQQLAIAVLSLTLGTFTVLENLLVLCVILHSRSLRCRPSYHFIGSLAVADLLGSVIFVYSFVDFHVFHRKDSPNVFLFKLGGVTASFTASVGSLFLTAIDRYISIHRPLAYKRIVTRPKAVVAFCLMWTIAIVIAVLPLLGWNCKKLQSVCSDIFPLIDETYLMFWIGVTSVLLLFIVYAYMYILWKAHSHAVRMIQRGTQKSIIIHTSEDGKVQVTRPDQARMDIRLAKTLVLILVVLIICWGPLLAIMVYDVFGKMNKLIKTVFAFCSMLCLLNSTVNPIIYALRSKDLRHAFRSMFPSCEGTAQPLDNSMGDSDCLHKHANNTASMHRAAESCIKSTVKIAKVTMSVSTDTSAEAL
T1 sequence (P20272 whole entry): as above
T2 sequence (P34972 whole entry): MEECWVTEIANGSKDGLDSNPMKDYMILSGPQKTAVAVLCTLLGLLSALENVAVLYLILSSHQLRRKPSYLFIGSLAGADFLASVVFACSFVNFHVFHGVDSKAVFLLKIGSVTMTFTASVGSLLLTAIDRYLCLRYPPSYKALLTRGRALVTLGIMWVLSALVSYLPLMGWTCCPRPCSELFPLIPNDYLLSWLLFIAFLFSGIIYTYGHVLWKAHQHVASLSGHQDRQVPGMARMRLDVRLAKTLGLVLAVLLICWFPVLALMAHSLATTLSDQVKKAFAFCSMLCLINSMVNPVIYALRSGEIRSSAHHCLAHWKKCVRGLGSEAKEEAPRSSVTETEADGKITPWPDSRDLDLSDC
Cannabinoid receptor 2 (Mus musculus, UniProt P47936), sequence (P47936 whole entry): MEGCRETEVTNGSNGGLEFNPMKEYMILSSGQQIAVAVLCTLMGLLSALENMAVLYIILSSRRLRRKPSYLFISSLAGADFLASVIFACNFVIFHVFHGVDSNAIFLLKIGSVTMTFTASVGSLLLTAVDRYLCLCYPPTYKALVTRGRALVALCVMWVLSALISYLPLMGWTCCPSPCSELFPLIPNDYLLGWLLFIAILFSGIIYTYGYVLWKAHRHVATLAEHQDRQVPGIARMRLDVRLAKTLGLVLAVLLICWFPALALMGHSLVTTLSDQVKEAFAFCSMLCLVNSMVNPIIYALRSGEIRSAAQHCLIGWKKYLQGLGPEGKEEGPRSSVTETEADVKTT

Compound	EC50 (Cannabinoid receptor 1 [1])	Ki (Cannabinoid receptor 1 [2]; read-out: Ki)	Emax [3]	Ki (Cannabinoid receptor 2 [4]; read-out: Ki)	EC50 (Cannabinoid receptor 2 [5])	Ki (Cannabinoid receptor 2 [6]; read-out: Ki)	Emax (Cannabinoid receptor 2 [7])	Activity (Cannabinoid receptor 2 [8])	Activity [9]	Activity (Cannabinoid receptor 2 [10])	further results
CC1(C)Oc2cc([C@]34CC5CC(C[C@@](C#N)(C5)C3)C4)cc(O)c2[C@@H]2C[C@H](O)CC[C@H]21	95.2 nM	45.8 nM	82%	4.2 nM	90.7 nM	2.8 nM	-93%	–	–	–	–
CC1(C)Oc2cc(C34CC5CC(CC(C5)C3)C4)cc(O)c2[C@@H]2C[C@H](O)CC[C@H]21	2.7 nM	–	69%	–	–	–	–	inactive	–	–	–
CC1(C)Oc2cc([C@]34CC5CC(C[C@@](CN=C=S)(C5)C3)C4)cc(O)c2[C@@H]2C[C@H](O)CC[C@H]21	0.8 nM	–	94%	–	> 400 nM	–	-91%	–	63%	74%	Ki (Cannabinoid receptor 1 [2]; read-out: Ki(app)): 3 nM; Ki (Cannabinoid receptor 2 [4]; read-out: Ki(app)): 10.3 nM; Ki (Cannabinoid receptor 2 [6]; read-out: Ki(app)): 34.6 nM
COC(=O)N[C@]12CC3CC(C1)C[C@](c1cc(O)c4c(c1)OC(C)(C)[C@@H]1CC[C@@H](O)C[C@@H]41)(C3)C2	1.6 nM	29.1 nM	71%	8.4 nM	15.8 nM	2.1 nM	-74%	–	–	–	–
CC1(C)Oc2cc([C@]34CC5CC(C[C@@](C(N)=O)(C5)C3)C4)cc(O)c2[C@@H]2C[C@H](O)CC[C@H]21	–	297 nM	–	337 nM	–	947 nM	–	–	–	–	–
CC1(C)Oc2cc([C@]34CC5CC(C[C@@](N=[N+]=[N-])(C5)C3)C4)cc(O)c2[C@@H]2C[C@H](O)CC[C@H]21	4.4 nM	18.6 nM	73%	24.8 nM	–	38.4 nM	–	inactive	61%	26%	–
CC1(C)Oc2cc([C@]34CC5CC(C[C@@](CN)(C5)C3)C4)cc(O)c2[C@@H]2C[C@H](O)CC[C@H]21	–	> 1000 nM	–	> 1000 nM	–	> 1000 nM	–	–	–	–	–
CC1(C)Oc2cc([C@]34CC5CC(C[C@@](N)(C5)C3)C4)cc(O)c2[C@@H]2C[C@H](O)CC[C@H]21	–	> 1000 nM	–	> 1000 nM	–	> 1000 nM	–	–	–	–	–
CC1(C)Oc2cc([C@]34CC5CC(C[C@@](N=C=S)(C5)C3)C4)cc(O)c2[C@@H]2C[C@H](O)CC[C@H]21	12 nM	–	68%	–	–	–	–	inactive	54%	25%	Ki (Cannabinoid receptor 1 [11]): 35.7 nM; Ki (Cannabinoid receptor 1 [12]): 35.4 nM; Ki (Cannabinoid receptor 1 [2]; read-out: Ki(app)): 35.4 nM; Activity [13]: Active; Activity [14]: 54%; Activity [15]: 26%; Ki (Cannabinoid receptor 1 [16]): 96 nM; Ki (Cannabinoid receptor 2 [4]; read-out: Ki(app)): 13.1 nM; Ki (Cannabinoid receptor 2 [6]; read-out: Ki(app)): 31.7 nM; Ki (Cannabinoid receptor 1 [17]): 58.6 nM
CC1(C)Oc2cc([C@]34CC5CC(C[C@@](C(=O)O)(C5)C3)C4)cc(O)c2[C@@H]2C[C@H](O)CC[C@H]21	–	> 1000 nM	–	> 1000 nM	–	> 1000 nM	–	–	–	–	–
CC1(C)Oc2cc([C@]34CC5CC(C[C@@](CC#N)(C5)C3)C4)cc(O)c2[C@@H]2C[C@H](O)CC[C@H]21	5.4 nM	2.6 nM	78%	4.6 nM	83.1 nM	4.4 nM	-78%	–	inactive	inactive	–
CC1(C)Oc2cc([C@]34CC5CC(C[C@@](CN=[N+]=[N-])(C5)C3)C4)cc(O)c2[C@@H]2C[C@H](O)CC[C@H]21	2.4 nM	4.4 nM	45%	9.6 nM	–	26.4 nM	–	inactive	67%	60%	–
